For 15 compounds, Activity and MIC results are on record in ChEMBL document CHEMBL4145622, “Banksialactones and Banksiamarins: Isochromanones and Isocoumarins from an Australian Fungus, Aspergillus banksianus” (2018).

Converted amounts (≈) assume the structure as drawn. The source made the active and inactive calls. The calls are words filed in the database; no cut-off is given here.

The subject of one test is Candida albicans. In words: Antifungal activity against Candida albicans ATCC 10231 after 48 hrs by bromocresol green dye based assay. It counts as functional, organism-based. The essentials: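 C. albicans grown 24 h in 1% malt extract broth, 250 rpm, 24 °C, diluted to 0.005 absorbance unit per mL. Inoculated onto compound in malt extract agar with bromocresol green (50 μg/mL). Test range 100 to 0.05 μg/mL in 1% DMSO. Incubated 24 °C, 48 h. MIC read visually by blue-to-yellow colour change.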

The species named for test [1] is Mus musculus. In words: (§1) Cytotoxicity against mouse NS1 cells after 48 hrs by resazurin dye based assay. Type of test: functional. The essentials: (§2)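 NS-1 myeloma cells seeded at 50 000 cells/mL in DMEM + 10% FBS + 1% penicillin/streptomycin, 37 °C, 5% CO2. Compound range 100 to 0.05 μg/mL (2-fold dilutions, 1% DMSO). Resazurin (250 μg/mL, 10 μL) added at 48 h, then incubated a further 48 h. MIC end point read visually.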

In another test the test system is Escherichia coli. As to the kind of experiment: Antibacterial activity against Escherichia coli ATCC 25922 after 48 hrs by resazurin dye based assay. It counts as functional, organism-based. The essentials: (§3)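 Bacteria pre-grown 24 h in nutrient broth at 28 °C, 100−250 rpm, diluted to 0.01 absorbance unit per mL. Inoculated into wells of compound dispersed in nutrient agar with resazurin (12.5 μg/mL). Test range 100 to 0.05 μg/mL (2-fold dilutions, 1% DMSO). Incubated 48 h at 28 °C. MIC read visually by blue-to-pink colour change.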

The subject of test [2] is Bacillus spizizenii. As to the kind of experiment: Antibacterial activity against Bacillus subtilis ATCC 6633 after 48 hrs by resazurin dye based assay. It counts as functional. Particulars: for MIC: ATCC 6633, 48 h. An outline of the steps:
as §3

In test [3] the test system is Tritrichomonas suis. In words: Antiprotozoal activity against Tritrichomonas foetus KV1. It counts as functional. The essentials: (§4)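 Trophozoites seeded at 4 × 10^4 cells/mL in medium containing tryptone, yeast extract, glucose, L-cysteine, phosphates, ascorbic acid, FeSO4 and 10% newborn calf serum. Compound range 100 to 0.05 μg/mL in 1% DMSO. Plates held anaerobically at 37 °C.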

Test [4] has as its system Saccharomyces cerevisiae. In words: Antifungal activity against Saccharomyces cerevisiae ATCC 9763 after 48 hrs by bromocresol green dye based assay. Type of test: functional. Particulars: ATCC 9763, 48 h. An outline of the steps:
(§5)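 S. cerevisiae grown 24 h in 1% malt extract broth, 250 rpm, 24 °C, diluted to 0.03 absorbance unit per mL. Inoculated onto compound in malt extract agar with bromocresol green (50 μg/mL). 2-fold series from 100 to 0.05 μg/mL in 1% DMSO. Incubated at 24 °C for 48 h. MIC read visually by blue-to-yellow colour change.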

Test [5] in a line: as §1. Type of test: functional. An outline of the steps:
as §2

In test [6] the test system is Saccharomyces cerevisiae. As to the kind of experiment: Antifungal activity against Saccharomyces cerevisiae ATCC 9763 up to 100 ug/ml 48 hrs by bromocresol green dye based assay. It counts as functional, organism-based. An outline of the steps: as §5
Test [7] deals with Tritrichomonas suis. In words: Antiprotozoal activity against Tritrichomonas foetus KV1 up to 100 ug/ml. Type of test: functional, organism-based. The essentials:
as §4

The species entered for test [8] is Mus musculus. As to the kind of experiment: Cytotoxicity against mouse NS1 cells up to 100 ug/ml 48 hrs by resazurin dye based assay. It counts as functional, cell-based. An outline of the steps: as §2
For test [9], the system named is Bacillus spizizenii. In words: Antibacterial activity against Bacillus subtilis ATCC 6633 up to 100 ug/ml 48 hrs by resazurin dye based assay. Type of test: functional, organism-based. An outline of the steps:
as §3

Take `Cc1c(O)cc(O)c2c1[C@H](C)[C@](O)(CO)OC2=O`: the result with Candida albicans, in the test filed under Mus musculus [1], with Escherichia coli, with Bacillus spizizenii [2] and in the test on Tritrichomonas suis [3] was inactive.

For the compound `COc1cc(O)c2c(c1C)[C@H](C)[C@](O)(COC(=O)c1c(C)c(C)c(O)c(C)c1O)OC2=O`, the MIC with Saccharomyces cerevisiae [4] amounted to 50 µg/mL (≈ 112 µM); in [5], 100 µg/mL (≈ 224 µM); with Bacillus spizizenii [2], 25 µg/mL (≈ 56 µM); with Tritrichomonas suis [3], 50 µg/mL (≈ 112 µM). The result in the test on Candida albicans and in the test on Escherichia coli was inactive.

For the compound `Clc1ccccc1C(c1ccccc1)(c1ccccc1)n1ccnc1` [CLOTRIMAZOLE], the MIC against Saccharomyces cerevisiae [4] is 0.2 µg/mL (≈ 0.58 µM).

Regarding `COc1cc(O)c2c(c1C)[C@H](C)[C@](O)(COC(=O)c1c(C)cc3c(c1O)C(=O)c1c(O)cc(O)cc1C3=O)OC2=O`, the result in the test on Candida albicans, in the test with Escherichia coli and in the test with Saccharomyces cerevisiae [6] was inactive. Moreover, the MIC in [5] was determined as 100 µg/mL (≈ 177 µM); in the test with Bacillus spizizenii [2], 25 µg/mL (≈ 44.3 µM); against Tritrichomonas suis [3], 12.5 µg/mL (≈ 22.1 µM).

In the case of `O=c1[nH]cc(F)c(=O)[nH]1` [FLUOROURACIL], in test [5], the MIC amounted to 0.8 µg/mL (≈ 6.15 µM).

As to `COC(=O)Nc1nc2cc(C(=O)c3ccccc3)ccc2[nH]1` [MEBENDAZOLE], the MIC against Tritrichomonas suis [3] turned out to be 1.6 µg/mL (≈ 5.42 µM).

As to `COc1cc(O)c2c(c1C)[C@H](C)[C@H](CO)OC2=O`, the outcome with Candida albicans, in the test listed under Mus musculus [1], in the test with Escherichia coli, with Bacillus spizizenii [2] and in the test on Tritrichomonas suis [3] was inactive.

`CC1(C)S[C@@H]2[C@H](NC(=O)[C@H](N)c3ccccc3)C(=O)N2[C@H]1C(=O)O` [AMPICILLIN]: the MIC in the test with Bacillus spizizenii [2] was found to be 0.4 µg/mL (≈ 1.14 µM).

Turning to `COc1cc(O)c2c(c1C)[C@H](C)[C@](O)(CSCC(O)C(=O)O)OC2=O` (some centres not stated), the result in the test with Candida albicans, in the test listed under Mus musculus [1], with Escherichia coli, in the test with Bacillus spizizenii [2] and in the test on Tritrichomonas suis [3] was inactive.

Take `COc1cc(O)c2c(c1C)[C@H](C)[C@](O)(CO)OC2=O`: the result with Candida albicans, in the test listed under Mus musculus [1], with Escherichia coli, with Bacillus spizizenii [2] and with Tritrichomonas suis [3] was inactive.

As for `COc1cc(O)c2c(c1C)[C@](C)(O)[C@H](C)OC2=O`, the outcome in the test on Candida albicans, in the test filed under Mus musculus [1], in the test with Escherichia coli, in the test with Bacillus spizizenii [2] and in the test on Tritrichomonas suis [3] was inactive.

Turning to `COc1cc(O)c2c(c1C)[C@H](C)[C@](O)(COC(=O)c1c(O)cc(O)c(C)c1C)OC2=O`, the result in the test on Candida albicans, in the test on Tritrichomonas suis [7] and in the test on Escherichia coli was inactive. For the same compound, the MIC is 100 µg/mL (≈ 231 µM) in test [5] and 50 µg/mL (≈ 116 µM) in the test on Bacillus spizizenii [2].

With `COc1cc(O)c2c(c1C)[C@H](C)[C@](O)(C[S+](C)[O-])OC2=O` (some centres not stated), the outcome in the test on Candida albicans, in the test filed under Mus musculus [1], in the test on Escherichia coli, in the test with Bacillus spizizenii [2] and with Tritrichomonas suis [3] was inactive.

Turning to `COc1cc(O)cc2c1C(=O)c1c(O)cc(C)cc1C2=O` [QUESTIN], the result in the test listed under Mus musculus [8], in the test on Candida albicans, with Escherichia coli, in the test with Saccharomyces cerevisiae [6] and in the test with Bacillus spizizenii [9] was inactive. In the test with Tritrichomonas suis [3], the MIC worked out at 12.5 µg/mL (≈ 44 µM).

On to `COc1cc(OC)c2c(c1C)[C@](C)(O)[C@H](C)OC2=O`, for which the outcome in the test on Candida albicans, in the test filed under Mus musculus [1], in the test with Escherichia coli, in the test with Bacillus spizizenii [2] and with Tritrichomonas suis [3] was inactive.
